The sample as a whole holds a higher share of hits than the screen did.
IDH1 mut inh – inhibitors of human IDH1 R132H. O75874. IDH1 R132H reductase, diaphorase/resazurin fluorescence, 60 min. inhibition, % at 10 µM. hit rate 0.18% among 70,000; in the data active = inhibition above about 34%; inconclusive = no clear call, values can overlap the other calls; inactive = below about 11%;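 note: 0% = DMSO and 100% = no enzyme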
Target sequence (O75874 whole entry R132H): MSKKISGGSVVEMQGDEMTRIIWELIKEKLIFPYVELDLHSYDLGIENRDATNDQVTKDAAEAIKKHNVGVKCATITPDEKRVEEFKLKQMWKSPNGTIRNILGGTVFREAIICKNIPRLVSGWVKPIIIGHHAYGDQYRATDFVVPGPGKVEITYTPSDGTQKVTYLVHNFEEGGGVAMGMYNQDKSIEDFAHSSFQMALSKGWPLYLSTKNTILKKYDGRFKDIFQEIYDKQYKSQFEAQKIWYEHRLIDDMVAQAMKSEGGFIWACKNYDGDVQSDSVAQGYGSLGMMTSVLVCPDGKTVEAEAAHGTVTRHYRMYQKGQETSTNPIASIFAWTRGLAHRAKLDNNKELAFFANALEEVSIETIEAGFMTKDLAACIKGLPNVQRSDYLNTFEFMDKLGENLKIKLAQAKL
T cruzi growth-1 – inhibitors of T. cruzi proliferation | T. cruzi beta-gal in NIH3T3, GalScreen luminescence, 90 h | inhibition, % at 8.34 µM | hit rate 5.9% among 77,000;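 active = mean inhibition above about 93%, with at least 55% of replicates each passing it, limit read from the data, passing the limit was not always enough; inconclusive = only one of those two conditions holds; inactive = neither condition holds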
KDM4C inh – inhibitors of human demethylase GASC-1 KDM4C. Q9H3R0. GST-KDM4C 2-372, H3K9me3 peptide, LANCE TR-FRET. inhibition, % at 12.5 µM. hit rate 0.15% among 96,000. AID 720574;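 active = mean replicate inhibition above about 25%, with at least 55% of replicates also reaching it, limit read from the data, passing the limit was not always enough; inconclusive = only one of those two conditions met; inactive = neither condition met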
Target sequence (Q9H3R0 2-372 limits assumed): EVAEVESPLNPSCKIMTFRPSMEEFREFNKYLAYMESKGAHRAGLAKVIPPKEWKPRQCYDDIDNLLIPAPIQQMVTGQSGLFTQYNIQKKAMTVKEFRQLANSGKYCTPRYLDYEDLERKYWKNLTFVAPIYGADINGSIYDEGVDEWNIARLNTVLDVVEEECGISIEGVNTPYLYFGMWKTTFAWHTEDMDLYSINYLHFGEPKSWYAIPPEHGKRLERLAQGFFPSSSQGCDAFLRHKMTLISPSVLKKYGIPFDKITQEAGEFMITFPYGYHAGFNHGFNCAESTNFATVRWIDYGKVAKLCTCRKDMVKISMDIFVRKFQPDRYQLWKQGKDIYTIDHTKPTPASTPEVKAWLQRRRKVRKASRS
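System: N-terminal GST-fused human GASC-1 (KDM4C) fragment, residues 2-372 / Amount: 10 nM GST-KDM4C in enzyme reaction / Also added: H3K9me3 peptide with Fe(II)/2OG / Times: 30 min demethylation and 1 h detection at room temperature / Signal: LANCE TR-FRET / Read-out basis: Fall in 671/618 emission ratio as inhibition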
T cruzi growth-2 – Trypanosoma cruzi proliferation inhibition. AID 651739. shares compounds with T cruzi growth-1. T. cruzi beta-gal in NIH3T3, GalScreen luminescence, 90 h. inhibition, % at 8.35 µM. hit rate 72% among 5,600;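 active = mean replicate inhibition above about 95% and at least 55% of replicates individually reaching it, limit read from the data; inconclusive = only one of the two criteria is met; inactive = neither criterion is met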
T cruzi growth-3 – blocks T. cruzi growth in NIH3T3 host cells | shares compounds with T cruzi growth-1 | T. cruzi beta-gal in NIH3T3, GalScreen luminescence, 90 h | inhibition, % at 2.09 µM | hit rate 21% among 5,600;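 active = mean inhibition above about 95%, with at least 55% of replicates also reaching it, limit read from the data; inconclusive = meets just one of the two conditions; inactive = meets neither condition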;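 note: plate controls were neutral control median for no effect and positive control median for full effect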
NIH3T3 tox – kills mouse NIH/3T3 fibroblasts; shares compounds with T cruzi growth-1; NIH/3T3 viability, CellTiter-Glo ATP luminescence, 90 h; cytotoxicity (signal decrease), % at 8.35 µM; hit rate 14% among 5,600; AID 651742;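 active = mean signal decrease across replicates above about 35% based on untreated-well scatter, with enough replicates individually passing, limit read from the data; inconclusive = no rule stated though some were filed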;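 note: 0% = median of neutral control wells and 100% = median of positive control wells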
NIH3T3 tox 2 – cytotoxicity in mouse NIH/3T3 fibroblasts. shares compounds with T cruzi growth-1. NIH/3T3 viability, CellTiter-Glo ATP luminescence, 90 h. inhibition, % at 24.9 µM. hit rate 56% among 5,600;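 active = mean loss of cell viability signal at or above a set limit, and enough replicates individually reaching it; inconclusive = meets only the mean limit or only the replicate share; inactive = meets neither condition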;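 note: 0% = median of neutral control wells and 100% = median of positive control wells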
* = called active by the depositor; ? = inconclusive; / = not tested or not shown.

SMILES | IDH1 mut inh | T cruzi growth-1 | KDM4C inh | T cruzi growth-2 | T cruzi growth-3 | NIH3T3 tox | NIH3T3 tox 2
COc1ccccc1S(=O)(=O)N(C)C[C@H]1Oc2cc(C#CCC(C)C)ccc2S(=O)(=O)N([C@@H](C)CO)C[C@H]1C | 0 | 113* | 0 | 95* | 108* | 13 | 81*
CC(=O)N1[C@H](C(=O)NC2CCC2)[C@@H](CO)[C@@H]2Cn3c(ccc(-c4ccccc4)c3=O)[C@@H]21 | / | 21 | 1 | / | / | / | /
COc1cc(S(=O)(=O)NCc2ccco2)ccc1Br | 0 | / | / | / | / | / | /
CS(=O)(=O)Nc1ccc(C(=O)CC2(O)C(=O)Nc3ccc(Br)cc32)cc1 (stereo unspecified) | 0 | / | / | / | / | / | /
C/C=C/c1ccc([C@@H]2[C@H](C#N)N(c3nc(CC)cs3)[C@H]2CO)cc1 | / | 104* | -3 | 105* | 83 | 21 | 27*
CC1CCc2c(sc(NC(=O)c3nc4ncccn4n3)c2C(N)=O)C1 (stereo unspecified) | 0 | / | / | / | / | / | /
CCCNC(=O)[C@H]1[C@H](CO)[C@H]2Cn3c(ccc(C4=CCCC4)c3=O)[C@@H]1N2Cc1ccncc1 | / | 99* | 1 | 41 | 29 | 10 | 10
COc1ccc(CN(C)C[C@@H]2OCCCC[C@@H](C)Oc3ccc(NC(=O)Nc4ccc5c(c4)OCO5)cc3C(=O)N([C@H](C)CO)C[C@@H]2C)cc1 | / | 102* | -1 | 111* | 11 | 11 | 23
CN1c2ccc(-c3cccc(C#N)c3)cc2[C@H]2[C@H](CCN2C(=O)CN2CCOCC2)[C@@H]1CO | / | 57 | 0 | / | / | / | /
CN(CC(=O)Nc1ccc(Cl)cc1C(F)(F)F)S(=O)(=O)c1ccc(Br)cc1 | 1 | / | / | / | / | / | /
CN(C)CC(=O)N1[C@H](C#N)[C@@H](c2ccc(C#CC3CCCCC3)cc2)[C@H]1CO | 0 | 109* | 0 | 107* | 73 | 1 | 102*
C[C@H]1CCCCO[C@H](CN(C)C(=O)Nc2cccc3ccccc23)[C@@H](C)CN([C@@H](C)CO)C(=O)c2cc(NC(=O)NC3CCCCC3)ccc2O1 | / | 99* | -1 | 108* | 112* | -38 | 6
C[C@@H](NC(=O)[C@@H]1[C@@H](CO)[C@@H]2Cn3c(cccc3=O)[C@H]1N2C(=O)C1CCC1)c1ccccc1 | / | 41 | -3 | / | / | / | /
CCOc1ccc(-c2nnc(SCC(=O)O)n2-c2ccccc2)cc1 | 7 | / | / | / | / | / | /
Nc1nc(SCC(=O)c2ccc3c(c2)OCCO3)n[nH]1 | 0 | / | / | / | / | / | /
CC(C)c1nc2cc3sc(C(C)C)nc3cc2s1 | -1 | / | / | / | / | / | /
CNC(=O)CCc1nc(-c2ccc(Cl)cc2)no1 | 0 | / | / | / | / | / | /
COc1ccc(C#Cc2ccc([C@H]3[C@H]4CN(C(=O)Nc5cccc(F)c5)CCCCN4[C@H]3CO)cc2)cc1 | / | 113* | -2 | 104* | 85 | 1 | 15
Cc1ccccc1-c1nnc(SCC(=O)Nc2ccc(Br)cc2F)n1C | 0 | / | / | / | / | / | /
C[C@@H]1CN([C@@H](C)CO)S(=O)(=O)c2ccc(C#CC3CCCC3)cc2O[C@@H]1CN(C)C(=O)Cc1ccncc1 | 0 | 122* | 1 | 97* | 79 | 13 | 62*
C[C@@H]1CCCCO[C@@H](CN(C)S(=O)(=O)c2ccc(Cl)cc2)[C@H](C)CN([C@@H](C)CO)C(=O)c2cc(NS(=O)(=O)c3cccs3)ccc2O1 | 0 | 102* | 0 | 105* | 83 | 21 | -2
CO[C@@H]1CN(C)C(=O)c2ccc(NC(=O)Nc3ccccc3F)cc2OC[C@@H](C)N(Cc2ccccc2F)C[C@H]1C | 0 | 117* | 0 | 106* | 111* | -3 | -1
COc1ccc(C#Cc2ccc3c(c2)[C@H]2[C@H](CCN2C(=O)C2CC2)[C@H](CO)N3)cc1 | / | 104* | 2 | 110* | 67 | 0 | 41*
O=C(CN1C(=O)c2ccccc2S1(=O)=O)Nc1ccc(N2CCOCC2)cc1 | 0 | / | / | / | / | / | /
COc1ccc(NC(=O)N2CCCCN3[C@H](C2)[C@H](c2ccc(C#CCC(C)C)cc2)[C@@H]3CO)cc1 | / | 118* | -1 | 92 | 61 | 14 | 100*
SMILES | IDH1 mut inh | T cruzi growth-1 | KDM4C inh | T cruzi growth-2 | T cruzi growth-3 | NIH3T3 tox | NIH3T3 tox 2
C[C@@H]1CN([C@@H](C)CO)C(=O)c2cc(C#CC3CCCCC3)cnc2O[C@@H]1CN(C)S(=O)(=O)c1ccccc1 | -1 | 111* | 6 | 108* | 56 | 25 | 94*
C[C@H]1CCCCO[C@@H](CN(C)CC2CCCCC2)[C@@H](C)CN([C@@H](C)CO)C(=O)c2cc(NC(=O)Nc3ccc(C(F)(F)F)cc3)ccc2O1 | 2 | 86 | / | / | / | / | /
C[C@H](CO)N1C[C@H](C)[C@H](CN(C)Cc2cccc(O)c2)OCc2cn(nn2)CCCC1=O | / | ? | 0 | -13 | 4 | -3 | -6
C[C@@H]1CN([C@@H](C)CO)S(=O)(=O)c2ccc(C3=CCCCC3)cc2O[C@H]1CN(C)C(=O)C1CCC1 | / | 28 | 2 | / | / | / | /
COc1ccc(NC(=O)CN(c2cc(Cl)c(Cl)cc2Cl)S(C)(=O)=O)c(OC)c1 | 0 | / | / | / | / | / | /
O=C(CSc1nc(O)cc(=O)n1-c1ccccc1)Nc1ccccc1 | 0 | / | / | / | / | / | /
CN(C)C(=O)c1cccc(-c2ccc([C@H]3[C@H](CO)N4CCCCN(C(=O)C5CCCC5)C[C@@H]34)cc2)c1 | / | ? | / | 99* | 94 | -6 | 21
COc1ccc([N+](=O)[O-])cc1NC(=O)c1ccccc1N(C)S(=O)(=O)c1ccc(C)cc1 | 0 | / | / | / | / | / | /
Cc1ccc(NC(=O)CSc2nnc(-c3cccc4ccccc34)n2-c2ccccc2)c(C)c1 | 0 | / | / | / | / | / | /
CC(=O)N1[C@@H](CO)[C@@H](c2ccccc2)[C@@H]1CN(CC1CCC1)C(=O)CN(C)C | / | 98* | -2 | 30 | -18 | 8 | 22
OC[C@H]1[C@@H](c2ccc(C#Cc3ccccc3F)cc2)[C@H]2CN(Cc3cncnc3)CCCCN21 | / | 30 | 1 | / | / | / | /
COc1ccc(-c2ccc([C@H]3[C@H](C#N)N(C(=O)c4cccc(F)c4)[C@H]3CO)cc2)cc1 | / | 106* | -2 | 101* | 111* | 5 | 22
COc1ccc(S(=O)(=O)N(C)CC(=O)Nc2ccc3c(c2)OCCO3)cc1Cl | 0 | / | / | / | / | / | /
CCCC#Cc1ccc([C@H]2[C@@H](CO)N(C(=O)C3CCCCC3)[C@H]2C#N)cc1 | 0 | 92 | 2 | / | / | / | /
N#C[C@@H]1[C@H](c2ccc(-c3cccc(F)c3)cc2)[C@@H](CO)N1c1nc(-c2ccccc2)cs1 | / | / | -5 | / | / | / | /
CC(=O)N1CCCCN2[C@H](CO)[C@H](c3ccc(-c4cccc(C)c4)cc3)[C@@H]2C1 | / | 78 | -1 | / | / | / | /
c1ccc(OCc2nc3ccccc3n2Cc2ccccn2)cc1 | 0 | / | / | / | / | / | /
